# Measured values gathered from unrelated publications.
# Protocols differ between the studies behind these lines.
# Organism: Leishmania donovani
# Read-out: parasite growth
SMILES,test,test system,conditions,IC50
c1ccc(CNc2nc(-c3ccccn3)nc3ccccc23)cc1,,THP-1,"intracellular, amastigote",2170 nM
C[C@@H]1[C@H](O)[C@@H](C)/C=C/C=C/C=C/C=C/C=C/C=C/C=C/[C@H](O[C@@H]2O[C@H](C)[C@@H](O)[C@H](N)[C@@H]2O)C[C@@H]2O[C@](O)(C[C@@H](O)C[C@@H](O)[C@H](O)CC[C@@H](O)C[C@@H](O)CC(=O)O[C@H]1C)C[C@H](O)[C@H]2C(=O)O,,THP-1,"5 days, intracellular, amastigote",400 nM
C[C@@H]1[C@H](O)[C@@H](C)/C=C/C=C/C=C/C=C/C=C/C=C/C=C/[C@H](O[C@@H]2O[C@H](C)[C@@H](O)[C@H](N)[C@@H]2O)C[C@@H]2O[C@](O)(C[C@@H](O)C[C@@H](O)[C@H](O)CC[C@@H](O)C[C@@H](O)CC(=O)O[C@H]1C)C[C@H](O)[C@H]2C(=O)O,resazurin,,promastigote,0.19 µg/mL
CCC/C=C/c1cc2c(C=O)c(O)c(CC=C(C)C)cc2o1,resazurin,,"48 h, promastigote",6.2 µg/mL
N=C(N)c1ccc(OCCCCCOc2ccc(C(=N)N)cc2)cc1,resazurin,,"72 h, promastigote",1.65 µg/mL
COc1cc(NC(C)CCCNCCNCCNCCCC(C)Nc2cc(OC)cc3cccnc23)c2ncccc2c1.Cl.Cl (centres unmarked),resazurin,,promastigote,2.99 µg/mL
CCCCCCCCCCCCCCCCOP(=O)([O-])OCC[N+](C)(C)C,,,promastigote,4230 nM
CCCCCCCCCCCCCCCCOP(=O)([O-])OCC[N+](C)(C)C,,,"intracellular, amastigote",1830 nM
c1ccc(CN2CCN(c3nc(-c4ccccn4)nc4ccccc34)CC2)cc1,,THP-1,"intracellular, amastigote",4200 nM
COc1cc(NC(C)CCCN)c2ncccc2c1 (centres unmarked),resazurin,,promastigote,19.9 µg/mL
Cc1cc(NC(=O)Nc2ccc3c(c2)OC(F)(F)O3)cc(C(F)(F)F)n1,,,"intracellular, amastigote",860 nM
N=C(N)c1ccc(OCCCCCOc2ccc(C(=N)N)cc2)cc1,resazurin,,"48 h, promastigote",1 µg/mL
c1ccc(-c2nc(N3CCCC3)c3ccccc3n2)nc1,imaging,THP-1,"intracellular, amastigote",1300 nM
O=[N+]([O-])c1c(CS(=O)(=O)c2ccccc2)nc2c(Br)cc(Br)cn12,MTT,,"72 h, promastigote",1800 nM
N=C(N)c1ccc(OCCCCCOc2ccc(C(=N)N)cc2)cc1,,,promastigote,651 nM
C[C@@H]1[C@H](O)[C@@H](C)/C=C/C=C/C=C/C=C/C=C/C=C/C=C/[C@H](O[C@@H]2O[C@H](C)[C@@H](O)[C@H](N)[C@@H]2O)C[C@@H]2O[C@](O)(C[C@@H](O)C[C@@H](O)[C@H](O)CC[C@@H](O)C[C@@H](O)CC(=O)O[C@H]1C)C[C@H](O)[C@H]2C(=O)O,resazurin,,"72 h, promastigote",0.57 µg/mL
Fc1cccc(Nc2nc(-c3ccccn3)nc3ccccc23)c1,,THP-1,"intracellular, amastigote",1400 nM
